Measured values from ChEMBL document CHEMBL1143237, “Sulfonamide-1,2,4-triazole derivatives as antifungal and antibacterial agents: synthesis, biological evaluation, lipophilicity, and conformational studies” (Bioorg Med Chem, 2008).
Converted amounts (≈) assume the structure as drawn.

Legend:
[1] = tested on: Aspergillus niger; test: Antifungal activity against Aspergillus niger ATCC 6275 after 72 hrs by microdilution test; type: functional; details: ATCC 6275, 72 h
In short: (§1)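 Modified microdilution in malt broth. Spores were washed from malt agar with sterile 0.85% saline containing 0.1% Tween 80 and adjusted to about 1.0 × 10⁵ per well. Compounds were dissolved in DMSO and tested at […] µg/ml. Incubation 72 h at 28 °C. MIC is the lowest concentration with no visible growth under a binocular microscope. MFC by 2 µl subculture and a further 72 h at 28 °C.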

[2] = tested on: Escherichia coli; test: Antibacterial activity against Escherichia coli ATCC 35210 after 24 hrs by microdilution test; type: functional; details: ATCC 35210, 24 h
In short: (§2)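 Broth microdilution in LB medium in 96-well plates. Inoculum 1.0 × 10⁴ CFU per well, from a suspension set to 1.0 × 10⁵ CFU/ml in sterile saline. Compounds at […] µg/ml. Incubation 24 h at 28 °C. MIC is the lowest concentration with no visible growth under a binocular microscope. MBC by subculturing 2 µl into fresh broth for a further 72 h. OD540 read against blank. DMSO negative control.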

[3] = Partition coefficient, log P of the compound; type: physicochemical; details: octanol/water
In short: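 Calculated, not measured: AlogP, IAlogP, ClogP, Cosmo logP, mlogP, Kowwin and XlogP were computed and averaged.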

[4] = tested on: Micrococcus luteus; test: Antibacterial activity against Micrococcus flavus ATCC 10240 after 24 hrs by microdilution test; type: functional; details: ATCC 10240, 24 h; in short: as §2
[5] = tested on: Talaromyces funiculosus; test: Antifungal activity against Penicillium funiculosum ATCC 36839 after 72 hrs by microdilution test; type: functional; details: ATCC 36839, 72 h; in short: as §1
[6] = tested on: Aspergillus flavus; test: Antifungal activity against Aspergillus flavus ATCC 9643 after 72 hrs by microdilution test; type: functional; details: ATCC 9643, 72 h; in short: as §1
[7] = tested on: Staphylococcus epidermidis; test: Antibacterial activity against Staphylococcus epidermidis ATCC 12228 after 24 hrs by microdilution test; type: functional; details: ATCC 12228, 24 h; in short: as §2
[8] = tested on: Salmonella enteritidis; test: Antibacterial activity against Salmonella enteritidis ATCC 13076 after 24 hrs by microdilution test; type: functional, Salmonella enterica subsp. enterica serovar Enteritidis; details: Salmonella enterica, ATCC 13076, 24 h; in short: as §2
[9] = tested on: Salmonella typhimurium; test: Antibacterial activity against Salmonella Typhimurium ATCC 13311 after 24 hrs by microdilution test; type: functional, Salmonella enterica subsp. enterica serovar Typhimurium; details: Salmonella enterica, ATCC 13311, 24 h; in short: as §2
[10] = tested on: Aspergillus versicolor; test: Antifungal activity against Aspergillus versicolor ATCC 11730 after 72 hrs by microdilution test; type: functional; details: ATCC 11730, 72 h; in short: as §1
[11] = tested on: Aspergillus ochraceus; test: Antifungal activity against Aspergillus ochraceus ATCC 12066 after 72 hrs by microdilution test; type: functional; details: ATCC 12066, 72 h; in short: as §1
[12] = tested on: Bacillus cereus; test: Antibacterial activity against Bacillus cereus ATCC 10907 after 24 hrs by microdilution test; details: ATCC 10907, 24 h
[13] = tested on: Trichoderma viride; test: Antifungal activity against Trichoderma viride IAM 5061 after 72 hrs by microdilution test; type: functional; in short: as §1
[14] = tested on: Enterobacter cloacae; test: Antibacterial activity against Enterobacter cloacae after 24 hrs by microdilution test; type: functional; in short: as §2

Row | Compound | MFC [1] | MIC [1] | MBC [2] | MIC [2] | logP [3] | MBC [4] | MIC [4] | MFC [5] | MIC [5] | MFC [6] | MIC [6] | MBC [7] | MIC [7] | MBC [8] | MIC [8] | MBC [9] | MIC [9] | MFC [10] | MIC [10] | MFC [11] | also measured
1 | COc1cc(Cc2n[nH]c(=S)n2-c2ccccc2)c(S(=O)(=O)N(C)C)cc1OC | 150 µg/mL (≈ 345 µM) | 100 µg/mL (≈ 230 µM) | 150 µg/mL (≈ 345 µM) | 100 µg/mL (≈ 230 µM) | 1.72 | 150 µg/mL (≈ 345 µM) | 150 µg/mL (≈ 345 µM) | 100 µg/mL (≈ 230 µM) | 100 µg/mL (≈ 230 µM) | 100 µg/mL (≈ 230 µM) | 50 µg/mL (≈ 115 µM) | 150 µg/mL (≈ 345 µM) | 150 µg/mL (≈ 345 µM) | 150 µg/mL (≈ 345 µM) | 150 µg/mL (≈ 345 µM) | 150 µg/mL (≈ 345 µM) | 100 µg/mL (≈ 230 µM) | 150 µg/mL (≈ 345 µM) | 100 µg/mL (≈ 230 µM) | 150 µg/mL (≈ 345 µM) | MIC [11]: 100 µg/mL (≈ 230 µM); MBC [12]: 150 µg/mL (≈ 345 µM); MIC [12]: 150 µg/mL (≈ 345 µM); MFC [13]: 100 µg/mL (≈ 230 µM); MIC [13]: 50 µg/mL (≈ 115 µM); MBC [14]: 100 µg/mL (≈ 230 µM); MIC [14]: 100 µg/mL (≈ 230 µM)
2 | COc1cc(Cc2n[nH]c(=S)n2-c2ccc(Cl)cc2)c(S(=O)(=O)N2CCOCC2)cc1OC | 150 µg/mL (≈ 294 µM) | 150 µg/mL (≈ 294 µM) | 150 µg/mL (≈ 294 µM) | 100 µg/mL (≈ 196 µM) | 2.25 | 150 µg/mL (≈ 294 µM) | 150 µg/mL (≈ 294 µM) | 150 µg/mL (≈ 294 µM) | 100 µg/mL (≈ 196 µM) | 150 µg/mL (≈ 294 µM) | 100 µg/mL (≈ 196 µM) | 150 µg/mL (≈ 294 µM) | 150 µg/mL (≈ 294 µM) | 150 µg/mL (≈ 294 µM) | 150 µg/mL (≈ 294 µM) | 150 µg/mL (≈ 294 µM) | 100 µg/mL (≈ 196 µM) | 150 µg/mL (≈ 294 µM) | 100 µg/mL (≈ 196 µM) | 150 µg/mL (≈ 294 µM) | MIC [11]: 100 µg/mL (≈ 196 µM); MBC [12]: 150 µg/mL (≈ 294 µM); MIC [12]: 150 µg/mL (≈ 294 µM); MFC [13]: 150 µg/mL (≈ 294 µM); MIC [13]: 100 µg/mL (≈ 196 µM); MBC [14]: 100 µg/mL (≈ 196 µM); MIC [14]: 100 µg/mL (≈ 196 µM)
3 | COc1cc(Cc2n[nH]c(=S)n2-c2ccc(Cl)cc2)c(S(=O)(=O)N2CCCCC2)cc1OC | 150 µg/mL (≈ 295 µM) | 100 µg/mL (≈ 196 µM) | 150 µg/mL (≈ 295 µM) | 100 µg/mL (≈ 196 µM) | 3.31 | 150 µg/mL (≈ 295 µM) | 150 µg/mL (≈ 295 µM) | 150 µg/mL (≈ 295 µM) | 100 µg/mL (≈ 196 µM) | 150 µg/mL (≈ 295 µM) | 100 µg/mL (≈ 196 µM) | 150 µg/mL (≈ 295 µM) | 150 µg/mL (≈ 295 µM) | 150 µg/mL (≈ 295 µM) | 150 µg/mL (≈ 295 µM) | 150 µg/mL (≈ 295 µM) | 100 µg/mL (≈ 196 µM) | 150 µg/mL (≈ 295 µM) | 100 µg/mL (≈ 196 µM) | 150 µg/mL (≈ 295 µM) | MIC [11]: 100 µg/mL (≈ 196 µM); MBC [12]: 150 µg/mL (≈ 295 µM); MIC [12]: 150 µg/mL (≈ 295 µM); MFC [13]: 150 µg/mL (≈ 295 µM); MIC [13]: 100 µg/mL (≈ 196 µM); MBC [14]: 100 µg/mL (≈ 196 µM); MIC [14]: 100 µg/mL (≈ 196 µM)
4 | COc1cc(Cc2n[nH]c(=S)n2-c2ccccc2)c(S(=O)(=O)N2CCCC2)cc1OC | 150 µg/mL (≈ 326 µM) | 150 µg/mL (≈ 326 µM) | 150 µg/mL (≈ 326 µM) | 150 µg/mL (≈ 326 µM) | 2.13 | 150 µg/mL (≈ 326 µM) | 150 µg/mL (≈ 326 µM) | 150 µg/mL (≈ 326 µM) | 100 µg/mL (≈ 217 µM) | 150 µg/mL (≈ 326 µM) | 100 µg/mL (≈ 217 µM) | 150 µg/mL (≈ 326 µM) | 150 µg/mL (≈ 326 µM) | 150 µg/mL (≈ 326 µM) | 150 µg/mL (≈ 326 µM) | 150 µg/mL (≈ 326 µM) | 150 µg/mL (≈ 326 µM) | 150 µg/mL (≈ 326 µM) | 100 µg/mL (≈ 217 µM) | 150 µg/mL (≈ 326 µM) | MIC [11]: 100 µg/mL (≈ 217 µM); MBC [12]: 150 µg/mL (≈ 326 µM); MIC [12]: 150 µg/mL (≈ 326 µM); MFC [13]: 150 µg/mL (≈ 326 µM); MIC [13]: 150 µg/mL (≈ 326 µM); MBC [14]: 100 µg/mL (≈ 217 µM); MIC [14]: 100 µg/mL (≈ 217 µM)
